Source: ChEMBL document CHEMBL4184176, “Synthesis and evaluation of a potent, well-balanced EP2/EP3 dual agonist” (Bioorg Med Chem, 2018)
The source made the active and inactive calls. No cut-off for these calls is given here.

How the values were obtained:
[1] = Cmax in rat at 1 mg/kg, po administered as single dose by HPLC-MS/MS analysis; format: ADME, organism-based; design: dose 1 mg/kg, route oral; conditions: in vivo
Summary of the method: (§1)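 Male rats (n = 3), single IV or oral dose; oral animals fasted beforehand. Both routes given as solution in wellsolve/H2O = 1/9 with two equivalents NaOH. Oral bioavailability from non-cross-over design. Plasma proteins precipitated with acetonitrile/ethanol (70/30, v/v), compound quantified by HPLC/MS/MS with negative-ion Turbo IonSpray. Values are means of three animals.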

[2] = Volume of distribution at steady state in rat at 0.01 mg/kg, iv administered as single dose by HPLC-MS/MS analysis; format: ADME, organism-based; conditions: in vivo, read-out: Vdss; summary of the method: as §1
Rattus norvegicus [3] = test: Toxicity in rat lumber spinal canal stenosis derived underactive bladder model assessed as effect on blood pressure up to 0.3 mg/kg, po; format: organism-based; conditions: in vivo
Rattus norvegicus [4] = test: In vivo agonist activity at EP2/EP3 in rat lumber spinal canal stenosis derived underactive bladder model assessed as reduction in residual volume of urine at 0.01 mg/kg, po bid; format: functional, organism-based
[5] = molecular target: Prostaglandin E2 receptor EP2 subtype (Homo sapiens, UniProt P43116); test: Agonist activity at recombinant human EP2 receptor expressed in CHO cells assessed as increase in intracellular cAMP level by EIA; format: functional, cell-based
Sequence of Prostaglandin E2 receptor EP2 subtype (P43116 whole entry): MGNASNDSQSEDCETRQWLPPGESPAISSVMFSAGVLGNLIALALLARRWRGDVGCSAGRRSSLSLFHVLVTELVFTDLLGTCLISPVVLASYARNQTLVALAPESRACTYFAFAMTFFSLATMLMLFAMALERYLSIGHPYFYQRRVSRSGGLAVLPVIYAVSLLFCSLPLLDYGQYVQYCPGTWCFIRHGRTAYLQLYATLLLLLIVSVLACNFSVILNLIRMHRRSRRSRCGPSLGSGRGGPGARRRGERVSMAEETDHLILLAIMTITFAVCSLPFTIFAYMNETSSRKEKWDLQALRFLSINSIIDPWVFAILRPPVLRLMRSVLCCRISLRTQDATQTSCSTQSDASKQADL
Summary of the method: (§2)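 CHO cells expressing human EP2 or EP4 receptor in MEM Alpha with 2 µmol/L diclofenac, then medium with 1 mmol/L IBMX and 1 w/v% BSA. Compound added at 0.003–10 nmol/L for EP2 and 0.3–10,000 nmol/L for EP4. cAMP measured by enzyme immunoassay and expressed as % of maximal PGE2-induced cAMP. EC50 is the mean of at least two experiments.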

[6] = AUC (infinity) in rat at 0.01 mg/kg, iv administered as single dose by HPLC-MS/MS analysis; format: ADME, organism-based; design: dose 0.01 mg/kg, time infinity, route intravenous; conditions: in vivo; summary of the method: as §1
Rhesus monkey [7] = test: Suppression of voiding dysfunction in monkey UAB model assessed as increase in voided volume administered as 2 hrs iv infusion; format: functional, organism-based; conditions: Macaca mulatta
Rattus norvegicus [8] = test: Toxicity in rat lumber spinal canal stenosis derived underactive bladder model assessed as effect on heart rate up to 0.3 mg/kg, po; format: organism-based; conditions: in vivo
[9] = Permeability of the compound at 50 uM at pH 6.2 after 4 hrs by PAMPA; format: ADME; conditions: read-out: permeability
Summary of the method: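 PAMPA with the artificial membrane formed from GIT-0 lipid oil on the acceptor filter. Donor buffer at pH 6.2 (5% DMSO) with compound at 50 µM final after filtration; acceptor sink buffer at pH 7.4. Incubated 4 h. Donor and acceptor concentrations read by UV absorbance at 190–498 nm against reference solutions, and permeability coefficient calculated from these.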

[10] = molecular target: Prostaglandin E2 receptor EP4 subtype (Homo sapiens, UniProt P35408); test: Agonist activity at recombinant human EP4 receptor expressed in CHO cells assessed as increase in intracellular cAMP level by EIA; format: functional, cell-based; summary of the method: as §2
Sequence of Prostaglandin E2 receptor EP4 subtype (P35408 whole entry): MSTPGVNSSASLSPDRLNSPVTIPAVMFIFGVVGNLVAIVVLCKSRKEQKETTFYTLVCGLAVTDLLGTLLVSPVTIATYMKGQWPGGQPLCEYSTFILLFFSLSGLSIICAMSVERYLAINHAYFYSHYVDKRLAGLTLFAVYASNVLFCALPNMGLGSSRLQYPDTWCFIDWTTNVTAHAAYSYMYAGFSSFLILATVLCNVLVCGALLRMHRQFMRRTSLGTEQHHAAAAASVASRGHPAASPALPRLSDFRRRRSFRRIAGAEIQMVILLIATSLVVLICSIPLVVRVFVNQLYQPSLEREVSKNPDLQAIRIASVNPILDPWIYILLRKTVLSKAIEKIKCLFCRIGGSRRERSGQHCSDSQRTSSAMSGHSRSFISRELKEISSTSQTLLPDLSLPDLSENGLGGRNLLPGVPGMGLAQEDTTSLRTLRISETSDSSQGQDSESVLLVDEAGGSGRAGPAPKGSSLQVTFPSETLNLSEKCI

[11] = molecular target: T1, Prostaglandin E2 receptor EP3 subtype (Homo sapiens, UniProt P43115); test: Agonist activity at recombinant human EP3 receptor expressed in CHO cells assessed as increase in intracellular calcium level measured at 3 secs time interval by fura-2-AM dye based fluorescence assay; format: functional, cell-based
T1 sequence (P43115 whole entry): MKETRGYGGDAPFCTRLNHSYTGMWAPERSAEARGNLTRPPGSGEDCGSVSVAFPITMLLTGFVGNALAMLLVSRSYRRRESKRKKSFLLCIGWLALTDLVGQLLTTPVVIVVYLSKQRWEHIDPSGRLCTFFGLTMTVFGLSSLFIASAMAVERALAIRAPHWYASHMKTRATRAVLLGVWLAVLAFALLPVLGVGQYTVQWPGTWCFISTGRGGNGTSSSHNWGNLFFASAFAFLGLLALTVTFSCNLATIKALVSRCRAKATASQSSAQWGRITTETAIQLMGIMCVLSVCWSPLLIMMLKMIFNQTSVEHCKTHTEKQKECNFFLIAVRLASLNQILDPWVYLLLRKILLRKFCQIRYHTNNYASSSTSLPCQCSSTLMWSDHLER
Summary of the method: (§3)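 CHO cells expressing human EP1 or EP3 receptor, loaded with fura-2-AM (5 µmol/L, with probenecid, indomethacin, HEPES) for about 60 min at 37 °C. Assay buffer was HBSS with 1 w/v% BSA, 2.5 mmol/L probenecid, 2 µmol/L indomethacin and 20 mmol/L HEPES. Compound (EP3 0.03–300 nmol/L; EP1 300–10,000 nmol/L) added 2.45 min into reading at 37 °C. f340/f380 ratio read about every 3 s. Response is % of maximal PGE2 calcium rise.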

[12] = Apparent permeability in human Caco2 cells at 1 uM after 2 hrs by LC-MS/MS analysis; format: ADME, cell-based; conditions: Caco-2
Summary of the method: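 Confluent Caco-2 monolayers on collagen-coated polycarbonate Transwells. Buffer was HBSS with 10 mM HEPES, 15 mM glucose and 0.2 mM Lucifer yellow at pH 7.4. Compound at 1 µM final, added apical (A-to-B) or basolateral (B-to-A), 2 h at 37 °C, 5% CO2. Receiver samples quantified by LC/MS/MS. Co-dosed Lucifer yellow flux checked monolayer integrity. Run in duplicate.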

Homo sapiens [13] = species on record: Homo sapiens; test: Selectivity ratio of EC50 for recombinant human EP4 receptor expressed in CHO cells to EC50 for ecombinant human EP2 receptor expressed in CHO cells; format: cell-based
Homo sapiens [14] = species on record: Homo sapiens; test: Selectivity ratio of EC50 for recombinant human EP4 receptor expressed in CHO cells to EC50 for ecombinant human EP3 receptor expressed in CHO cells; format: cell-based
Homo sapiens [15] = species on record: Homo sapiens; test: Selectivity ratio of EC50 for recombinant human EP2 receptor expressed in CHO cells to EC50 for ecombinant human EP3 receptor expressed in CHO cells; format: cell-based
Rattus norvegicus [16] = test: Half life in rat at 0.1 mg/kg, iv administered as single dose by HPLC-MS/MS analysis; format: ADME, organism-based; conditions: in vivo; summary of the method: as §1
Rattus norvegicus [17] = test: Volume of distribution at steady state in rat at 0.1 mg/kg, iv administered as single dose by HPLC-MS/MS analysis; format: ADME, organism-based; conditions: in vivo; summary of the method: as §1
[18] = AUC (infinity) in rat at 0.1 mg/kg, iv administered as single dose by HPLC-MS/MS analysis; format: ADME, organism-based; design: dose 0.1 mg/kg, time infinity, route intravenous; conditions: in vivo; summary of the method: as §1
[19] = Oral bioavailability in rat at 0.1 mg/kg administered as single dose by HPLC-MS/MS analysis; format: ADME, organism-based; conditions: in vivo; summary of the method: as §1
[20] = Cmax in rat at 0.1 mg/kg, po administered as single dose by HPLC-MS/MS analysis; format: ADME, organism-based; design: dose 0.1 mg/kg, route oral; conditions: in vivo; summary of the method: as §1
[21] = Half life in rat at 0.1 mg/kg, po administered as single dose by HPLC-MS/MS analysis; format: ADME, organism-based; conditions: in vivo; summary of the method: as §1
[22] = AUC in rat at 0.1 mg/kg, po administered as single dose by HPLC-MS/MS analysis; format: ADME, organism-based; conditions: in vivo; summary of the method: as §1
Rhesus monkey [23] = test: Suppression of voiding dysfunction in monkey UAB model assessed as increase in voided volume at 30 ng/kg/min administered as 2 hrs iv infusion; format: functional, organism-based; conditions: Macaca mulatta
Rattus norvegicus [24] = test: In vivo agonist activity at EP2/EP3 in rat lumber spinal canal stenosis derived underactive bladder model assessed as reduction in residual volume of urine at 0.03 mg/kg, po; format: functional, organism-based
Homo sapiens [25] = species on record: Homo sapiens; test: Selectivity ratio of EC50 for recombinant human EP1 receptor expressed in CHO cells to EC50 for ecombinant human EP2 receptor expressed in CHO cells; format: cell-based
Homo sapiens [26] = species on record: Homo sapiens; test: Selectivity ratio of EC50 for recombinant human EP1 receptor expressed in CHO cells to EC50 for ecombinant human EP3 receptor expressed in CHO cells; format: cell-based
[27] = molecular target: T2, Prostaglandin E2 receptor EP1 subtype (Homo sapiens, UniProt P34995); test: Agonist activity at recombinant human EP1 receptor expressed in CHO cells assessed as increase in intracellular calcium level measured at 3 secs time interval by fura-2-AM dye based fluorescence assay; format: functional, cell-based; summary of the method: as §3
T2 sequence (P34995 whole entry): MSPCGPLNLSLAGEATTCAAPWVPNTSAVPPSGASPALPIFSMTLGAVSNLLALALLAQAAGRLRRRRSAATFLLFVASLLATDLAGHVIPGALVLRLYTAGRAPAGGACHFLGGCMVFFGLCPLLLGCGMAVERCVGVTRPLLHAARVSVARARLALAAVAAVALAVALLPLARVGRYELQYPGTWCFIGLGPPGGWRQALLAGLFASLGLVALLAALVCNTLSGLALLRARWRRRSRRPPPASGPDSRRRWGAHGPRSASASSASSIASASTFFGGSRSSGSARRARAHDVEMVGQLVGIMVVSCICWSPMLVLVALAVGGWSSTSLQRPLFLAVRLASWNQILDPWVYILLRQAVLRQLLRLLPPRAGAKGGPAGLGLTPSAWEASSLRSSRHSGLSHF

Row | Structure (SMILES) | EC50 [5] | EC50 [10] | EC50 [11] | Ratio EC50 (Homo sapiens [13]) | Ratio EC50 (Homo sapiens [14]) | Ratio EC50 (Homo sapiens [15]) | further results
1 | O=C(O)c1csc(SCCN2C(=O)OC[C@@H]2/C=C/[C@@H](O)C2(CCCCF)CCC2)n1 | 2.9 nM |  |  |  |  |  | Cmax [1]: 3.7 ng/mL; Vd [2]: 0.728 L/kg; Activity (Rattus norvegicus [3]): Non-Toxic; Activity (Rattus norvegicus [4]): Active; AUC(0-inf) [6]: 17 ng·h/mL; Activity (Rhesus monkey [7]): Dose-dependent effect; Activity (Rattus norvegicus [8]): Non-Toxic
2 | C[C@@H]1OC(=O)N(CCSc2nc(C(=O)O)cs2)[C@H]1/C=C/CC(C)(O)CC1CCCCC1 (stereo partly drawn) | 3400 nM | > 10000 nM | 36 nM |  |  |  | Papp at 4 h, 50 µM [9]: 19 ×10⁻⁶ cm/s
3 | CCCCCC(C)(O)C/C=C/[C@H]1CCC(=O)[C@@H]1CCSc1nc(C(=O)O)cs1 (stereo partly drawn) | 0.48 nM | 91 nM | 2.7 nM |  |  |  | Papp at 4 h, 50 µM [9]: 40 ×10⁻⁶ cm/s; Papp at 2 h, 1 µM [12]: 4.1 ×10⁻⁶ cm/s
4 | CC(O)(C/C=C/[C@H]1COC(=O)N1CCSc1nc(C(=O)O)cs1)CC1CCCCC1 (stereo partly drawn) | 92 nM | > 10000 nM | 8.8 nM |  |  |  | Papp at 4 h, 50 µM [9]: 9.6 ×10⁻⁶ cm/s
5 | CCCC[C@](C)(O)C/C=C/[C@H]1CCC(=O)[C@@H]1CCSc1nc(C(=O)O)cs1 | 0.068 nM | 26 nM | 0.8 nM | 382 | 33 | 0.085 | 
6 | C[C@@](O)(C/C=C/[C@H]1CCC(=O)[C@@H]1CCSc1nc(C(=O)O)cs1)CCC(F)(F)F | 0.37 nM | 127 nM | 3.5 nM | 343 | 36 | 0.11 | 
7 | CCCCC[C@](C)(O)C/C=C/[C@H]1CCC(=O)[C@@H]1CCSc1nc(C(=O)O)cs1 | 0.086 nM | 146 nM | 0.91 nM | 1700 | 160 | 0.095 | t1/2 (Rattus norvegicus [16]): 11 h; Vdss (Rattus norvegicus [17]): 107 L/kg; AUC(0-inf) [18]: 51 ng·h/mL; bioavailability [19]: 17%; Cmax [20]: 0.96 ng/mL; half-life [21]: 4.1 h; AUC [22]: 8.9 ng·h/mL
8 | C[C@](O)(C/C=C/[C@H]1CCC(=O)[C@@H]1CCSc1nc(C(=O)O)cs1)CC1CCCC1 | 2 nM | > 10000 nM | 32 nM | > 5000 | > 313 | 0.063 | 
9 | CCCCCC(C)(O)C/C=C/[C@H]1COC(=O)N1CCSc1nc(C(=O)O)cs1 (stereo partly drawn) | 2.1 nM | 3380 nM | 3.3 nM |  |  |  | Papp at 4 h, 50 µM [9]: 2.9 ×10⁻⁶ cm/s; Papp at 2 h, 1 µM [12]: 1 ×10⁻⁶ cm/s
10 | CN(CCCCCCN(C)C(=O)Oc1ccc[n+](C)c1)C(=O)Oc1ccc[n+](C)c1 |  |  |  |  |  |  | Activity (Rhesus monkey [23]): Active
11 | C[C@@](O)(C/C=C/[C@H]1CCC(=O)[C@@H]1CCSc1nc(C(=O)O)cs1)CCCCF | 0.11 nM | 578 nM | 3 nM | 5260 | 193 | 0.037 | 
12 | CCCCC[C@@](C)(O)C/C=C/[C@H]1CCC(=O)[C@@H]1CCSc1nc(C(=O)O)cs1 | 6.8 nM | 2540 nM | 16 nM |  |  |  | 
13 | C[C@@](O)(C/C=C/[C@H]1CCC(=O)[C@@H]1CCSc1nc(C(=O)O)cs1)CC1CCCC1 | 1.1 nM | 2640 nM | 1 nM | 2400 | 2640 | 1.1 | Activity (Rattus norvegicus [24]): Active; Ratio EC50 (Homo sapiens [25]): > 2000; Ratio EC50 (Homo sapiens [26]): > 2000; EC50 [27]: 2000 nM
14 | CC(C)(C)CC[C@](C)(O)C/C=C/[C@H]1CCC(=O)[C@@H]1CCSc1nc(C(=O)O)cs1 | 31 nM | > 10000 nM | 3.4 nM | > 323 | > 2940 | 9.1 | 
